Test results taken from ChEMBL document CHEMBL1773009, “Red-fluorescent argininamide-type NPY Y1 receptor antagonists as pharmacological tools” (Bioorg Med Chem, 2011).
Calls of active or inactive are those of the source. The rule behind the calls is not given here.

Key:
[1] = molecular target: T1, Neuropeptide Y receptor type 1 (Homo sapiens) (UniProt P25929); experiment: Antagonist activity at Y1R in human HEL cells assessed as inhibition of pNPY induced [Ca2+] mobilisation; type: functional, cell-based
T1 sequence (whole entry): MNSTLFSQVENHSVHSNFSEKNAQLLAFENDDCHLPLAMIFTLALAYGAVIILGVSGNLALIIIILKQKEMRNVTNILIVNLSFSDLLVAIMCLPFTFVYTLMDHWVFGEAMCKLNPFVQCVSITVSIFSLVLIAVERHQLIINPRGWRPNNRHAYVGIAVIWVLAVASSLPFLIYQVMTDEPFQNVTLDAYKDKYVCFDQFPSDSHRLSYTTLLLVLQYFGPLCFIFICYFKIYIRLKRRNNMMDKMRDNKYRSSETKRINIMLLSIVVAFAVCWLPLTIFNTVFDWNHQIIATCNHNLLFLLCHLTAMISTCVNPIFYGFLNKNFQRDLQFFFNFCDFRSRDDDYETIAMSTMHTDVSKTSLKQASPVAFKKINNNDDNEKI

[2] = molecular target: T2, Neuropeptide Y receptor type 1 (Homo sapiens, UniProt P25929); experiment: Displacement of [3H]-UR-MK114 from Y1R in human SK-N-MC cells; type: cell-based
T2 sequence (P25929 whole entry): T1 sequence (whole entry)

[3] = molecular target: Neuropeptide Y receptor type 4 (Homo sapiens, UniProt P50391); experiment: Displacement of Cy5-[K4]-hpp from human Y4R expressed in CHO cells by flow cytometry; type: cell-based
Procedure, shortened: (§1)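 Flow cytometric displacement of labelled peptides: Cy5-[K4]-hPP on CHO-Y4 cells; Dy-635-pNPY or Cy5-pNPY on CHO-Y2 and HEC-1B-Y5 cells. Test ligands only at 1 and 10 µM or at 0.3 and 1 µM; for the red-excitable ligand, its own fluorescence without peptide was subtracted.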

[4] = Chemical stability of the compound in DMSO at below 0 degC; type: physicochemical
[5] = Chemical stability in aqueous buffer assessed as compound decomposition after 20 mins at pH 7 by HPCL; type: physicochemical; settings: read-out: Activity
Procedure, shortened: (§2)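 Compound at 50 µM final (from 1 mM DMSO stock) in PBS pH 7.0, 20 °C; aliquots at 20 and 90 min diluted with acetonitrile/H2O/1% TFA, analysed by RP-HPLC (220 nm); release of parent argininamide quantified against a five-point calibration curve (0.3–25 µM).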

[6] = molecular target: T3, Neuropeptide Y receptor type 5 (Homo sapiens, UniProt Q15761); experiment: Displacement of Dy-635-pNPY from human Y5R expressed in HEC-1B cells by flow cytometry
T3 sequence (Q15761 whole entry): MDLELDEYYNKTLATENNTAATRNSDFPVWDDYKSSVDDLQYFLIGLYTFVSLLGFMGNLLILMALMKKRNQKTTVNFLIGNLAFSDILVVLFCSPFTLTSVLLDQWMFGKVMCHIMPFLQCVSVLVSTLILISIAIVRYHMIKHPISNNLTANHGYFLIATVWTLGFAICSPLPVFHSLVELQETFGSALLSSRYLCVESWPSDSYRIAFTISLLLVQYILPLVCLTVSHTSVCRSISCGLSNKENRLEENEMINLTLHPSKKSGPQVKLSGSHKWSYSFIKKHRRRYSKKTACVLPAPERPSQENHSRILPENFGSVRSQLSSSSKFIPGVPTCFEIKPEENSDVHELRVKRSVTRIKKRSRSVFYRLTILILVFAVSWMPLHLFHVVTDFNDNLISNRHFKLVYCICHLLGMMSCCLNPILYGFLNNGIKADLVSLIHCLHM

[7] = molecular target: T1, Neuropeptide Y receptor type 1 (Homo sapiens); experiment: Antagonist activity at Y1R in human MCF-7 cells at 50 nM after 5 to 8 mins by fluorescence confocal microscopy; type: functional, cell-based; settings: MCF7
Procedure, shortened: (§3)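 MCF-7-Y1 cells (MCF-7 subclone with 2–3-fold higher Y1R expression) pretreated 48 or 72 h with 1 nM 17β-estradiol; live-cell confocal imaging of fluorescent ligand (50–80 nM) after 5–23 min at rt in Leibovitz L15; non-specific binding with excess BIBP 3226 (5 µM or 80–125-fold); autofluorescence control.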

[8] = molecular target: T4, Neuropeptide Y receptor type 2 (Homo sapiens, UniProt P49146); experiment: Displacement of Dy-635-pNPY from human Y2R expressed in CHO cells by flow cytometry; type: cell-based; procedure, shortened: as §1
T4 sequence (P49146 whole entry): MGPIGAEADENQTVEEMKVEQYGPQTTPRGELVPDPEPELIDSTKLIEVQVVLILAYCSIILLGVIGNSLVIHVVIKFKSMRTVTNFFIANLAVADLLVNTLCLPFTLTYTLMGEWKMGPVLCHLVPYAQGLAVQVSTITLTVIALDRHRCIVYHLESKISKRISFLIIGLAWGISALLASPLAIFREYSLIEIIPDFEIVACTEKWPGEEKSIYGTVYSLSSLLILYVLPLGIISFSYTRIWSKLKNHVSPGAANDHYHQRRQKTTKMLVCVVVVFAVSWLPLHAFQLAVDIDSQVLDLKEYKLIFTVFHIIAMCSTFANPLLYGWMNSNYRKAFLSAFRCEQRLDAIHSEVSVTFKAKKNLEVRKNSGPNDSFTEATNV

[9] = molecular target: T2, Neuropeptide Y receptor type 1; experiment: Displacement of [3H]-UR-MK114 from Y1R in human SK-N-MC cells by radioligand competition binding
[10] = Chemical stability in aqueous buffer assessed as compound decomposition after 90 mins at pH 7 by HPCL; type: physicochemical; settings: read-out: Activity; procedure, shortened: as §2
[11] = molecular target: T1, Neuropeptide Y receptor type 1 (Homo sapiens); experiment: Antagonist activity at Y1R in human MCF-7 cells at 80 nM after 23 mins by fluorescence confocal microscopy; type: functional, cell-based; settings: MCF7; procedure, shortened: as §3

Neuropeptide Y receptor type 4, sequence (P50391 whole entry): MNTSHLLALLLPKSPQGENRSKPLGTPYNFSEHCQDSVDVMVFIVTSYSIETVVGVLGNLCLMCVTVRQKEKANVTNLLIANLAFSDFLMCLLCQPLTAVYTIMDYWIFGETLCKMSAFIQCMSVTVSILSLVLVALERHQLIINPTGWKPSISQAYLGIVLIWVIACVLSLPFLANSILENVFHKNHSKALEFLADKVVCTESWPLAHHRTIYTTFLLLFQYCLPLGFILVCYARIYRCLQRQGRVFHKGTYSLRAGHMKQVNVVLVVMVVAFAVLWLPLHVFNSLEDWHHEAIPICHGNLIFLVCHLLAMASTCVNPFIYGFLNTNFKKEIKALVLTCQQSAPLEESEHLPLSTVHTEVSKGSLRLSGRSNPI

| Structure (SMILES) | Kb [1] [nM] | Ki [2] [nM] | Stability [4] [months] | further results |
| --- | --- | --- | --- | --- |
| Cc1cc(/C=C/c2cc3c4c(c2)CCCN4CCC3)cc(C)[n+]1CCN(CCNC(=O)CCCCCCC(=O)/N=C(\N)NCCC[C@@H](NC(=O)C(c1ccccc1)c1ccccc1)C(=O)NCc1ccc(O)cc1)CCNC(=O)CCCCCCC(=O)/N=C(\N)NCCC[C@@H](NC(=O)C(c1ccccc1)c1ccccc1)C(=O)NCc1ccc(O)cc1.O=C([O-])C(F)(F)F | 0.6 | 100 | 12 |  |
| CN(C)c1ccc(/C=C/C=C/c2sc3ccccc3[n+]2CCCC(=O)O)cc1.O=C([O-])C(F)(F)F |  |  | 12 |  |
| Cc1cc(/C=C\C=C2\N(C)c3ccc4ccccc4c3C2(C)C)cc(C)[n+]1CCOCCOCCNC(=O)CCCCCCC(=O)/N=C(/N)NCCC[C@@H](NC(=O)C(c1ccccc1)c1ccccc1)C(=O)NCc1ccc(O)cc1.O=C([O-])C(F)(F)F | 7.8 | 130 | 12 |  |
| NCCCCCC(=O)/N=C(/N)NCCC[C@@H](NC(=O)C(c1ccccc1)c1ccccc1)C(=O)NCc1ccc(O)cc1 | 95 |  |  |  |
| Cc1cc(/C=C/c2cc3c4c(c2)CCCN4CCC3)cc(C)[n+]1CCN(CCNC(=O)CCCNC(=O)CCCC(=O)/N=C(\N)NCCC[C@@H](NC(=O)C(c1ccccc1)c1ccccc1)C(=O)NCc1ccc(O)cc1)CCNC(=O)CCCNC(=O)CCCC(=O)/N=C(\N)NCCC[C@@H](NC(=O)C(c1ccccc1)c1ccccc1)C(=O)NCc1ccc(O)cc1.O=C([O-])C(F)(F)F | 1 | 56 | 12 | Activity [11]: Active |
| Cc1cc(/C=C/c2cc3c4c(c2)CCCN4CCC3)cc(C)[n+]1CCN(CCNC(=O)CCCCC(=O)/N=C(\N)NCCC[C@@H](NC(=O)C(c1ccccc1)c1ccccc1)C(=O)NCc1ccc(O)cc1)CCNC(=O)CCCCC(=O)/N=C(\N)NCCC[C@@H](NC(=O)C(c1ccccc1)c1ccccc1)C(=O)NCc1ccc(O)cc1.O=C([O-])C(F)(F)F | 1.2 | 61 | 12 | degraded at 20 min [5]: 0%; degraded at 1.5 h [10]: < 0.5% |
| Cc1cc(/C=C/C=C2\N(C)c3ccc4ccccc4c3C2(C)C)cc(C)[n+]1CCOCCOCCNC(=O)CCCC(=O)/N=C(/N)NCCC[C@@H](NC(=O)C(c1ccccc1)c1ccccc1)C(=O)NCc1ccc(O)cc1.O=C([O-])C(F)(F)F | 6.8 | 96 | 12 |  |
| Cc1cc(/C=C/C=C2\N(C)c3ccc4ccccc4c3C2(C)C)cc(C)[n+]1CCOCCOCCNC(=O)CCCCC(=O)/N=C(/N)NCCC[C@@H](NC(=O)C(c1ccccc1)c1ccccc1)C(=O)NCc1ccc(O)cc1.O=C([O-])C(F)(F)F | 8 | 130 | 12 |  |
| Cc1cc(/C=C/C=C/c2ccc(N(C)C)cc2)cc(C)[n+]1CCCCNC(=O)/N=C(/N)NCCC[C@@H](NC(=O)C(c1ccccc1)c1ccccc1)C(=O)NCc1ccc(O)cc1.O=C([O-])C(F)(F)F | 7.6 | 150 | 12 |  |
| Cc1cc(/C=C/c2cc3c4c(c2)CCCN4CCC3)cc(C)[n+]1CCOCCOCCOCCC(=O)/N=C(/N)NCCC[C@@H](NC(=O)C(c1ccccc1)c1ccccc1)C(=O)NCc1ccc(O)cc1.O=C([O-])C(F)(F)F | 4.1 | 97 | 12 |  |
| CN(C)c1ccc(/C=C/C=C/c2sc3ccccc3[n+]2CCCC(=O)ON2C(=O)CCC2=O)cc1.O=C([O-])C(F)(F)F |  |  | 12 |  |
| Cc1cc(/C=C/c2cc3c4c(c2)CCCN4CCC3)cc(C)[n+]1CCCCNC(=O)/N=C(/N)NCCC[C@@H](NC(=O)C(c1ccccc1)c1ccccc1)C(=O)NCc1ccc(O)cc1.O=C([O-])C(F)(F)F | 7.2 | 140 | 12 |  |

The remaining molecules from weak to strong by Ki [2], led by results:

| Kb [1] [nM] | Ki [2] [nM] | Stability [4] [months] | Structure (SMILES) | further results |
| --- | --- | --- | --- | --- |
| 3.7 | 50 | 12 | Cc1cc(/C=C/C=C/c2ccc(N(C)C)cc2)cc(C)[n+]1CCCCCC(=O)/N=C(/N)NCCC[C@@H](NC(=O)C(c1ccccc1)c1ccccc1)C(=O)NCc1ccc(O)cc1.O=C([O-])C(F)(F)F |  |
| 2.4 | 42 | 12 | CN(C)c1ccc(/C=C/C=C/c2sc3ccccc3[n+]2CCCC(=O)NCCNC(=O)CCCC(=O)/N=C(/N)NCCC[C@@H](NC(=O)C(c2ccccc2)c2ccccc2)C(=O)NCc2ccc(O)cc2)cc1.O=C([O-])C(F)(F)F |  |
| 11 | 38 | 12 | Cc1cc(/C=C/c2cc3c4c(c2)CCCN4CCC3)cc(C)[n+]1CCCNC(=O)CCCC(=O)/N=C(/N)NCCC[C@@H](NC(=O)C(c1ccccc1)c1ccccc1)C(=O)NCc1ccc(O)cc1.O=C([O-])C(F)(F)F |  |
| 510 | 38 |  | N=C(N)N(CCC[C@@H](NC(=O)C(c1ccccc1)c1ccccc1)C(=O)NCc1ccc(O)cc1)C(=O)NCCCCN |  |
|  | 29 | 12 | Cc1cc(/C=C/c2cc3c4c(c2)CCCN4CCC3)cc(C)[n+]1CCCCCC(=O)/N=C(/N)NCCC[C@@H](NC(=O)C(c1ccccc1)c1ccccc1)C(=O)NCc1ccc(O)cc1.O=C([O-])C(F)(F)F |  |
| 11 | 24 | 12 | Cc1cc(/C=C/C=C/c2ccc(N(C)C)cc2)cc(C)[n+]1CCOCCOCC(=O)/N=C(/N)NCCC[C@@H](NC(=O)C(c1ccccc1)c1ccccc1)C(=O)NCc1ccc(O)cc1.O=C([O-])C(F)(F)F | Activity [7]: Active |
| 12 | 23 | 12 | Cc1cc(/C=C/c2cc3c4c(c2)CCCN4CCC3)cc(C)[n+]1CCCCCC(=O)/N=C(/N)NCCC[C@@H](NC(=O)C(c1ccccc1)c1ccccc1)C(=O)NCc1ccc(CNC(N)=O)cc1.O=C([O-])C(F)(F)F | degraded at 20 min [5]: 0%; Activity [7]: Active; degraded at 1.5 h [10]: < 0.5% |
| 6 | 22 | 12 | Cc1cc(/C=C/c2cc3c4c(c2)CCCN4CCC3)cc(C)[n+]1CCNC(=O)CCCC(=O)/N=C(/N)NCCC[C@@H](NC(=O)C(c1ccccc1)c1ccccc1)C(=O)NCc1ccc(O)cc1.O=C([O-])C(F)(F)F | IC50 [3]: > 10000 nM; Ki [3]: > 3000 nM; degraded at 20 min [5]: 1%; IC50 [6]: > 10000 nM; Ki [6]: > 5000 nM; Activity [7]: Active; IC50 [8]: > 10000 nM; Ki [8]: > 3000 nM; Ki [9]: 22 nM; degraded at 1.5 h [10]: 2.6% |
|  | 19 |  | NCCCCCC(=O)NC(N)=NCCC[C@@H](NC(=O)C(c1ccccc1)c1ccccc1)C(=O)NCc1ccc(O)cc1 |  |
| 16 | 4.3 |  | NCCCCNC(=O)/N=C(/N)NCCC[C@@H](NC(=O)C(c1ccccc1)c1ccccc1)C(=O)NCc1ccc(O)cc1 |  |
